Source: ChEMBL document CHEMBL4041479, “Piperlongumine (piplartine) and analogues: Antiproliferative microtubule-destabilising agents” (Eur J Med Chem, 2017)
One block for each molecule: values may come before it. Activity calls are given as the source filed them. No cut-off for these calls is given here.

Experiments:
MCF-10A [1] = experiment: Cytotoxicity in human MCF10A cells at 5 uM at 48 hrs by alamarBlue assay; format: cell-based
MCF-10A [2] = experiment: Cytotoxicity in human MCF10A cells at 1 uM after 24 to 48 hrs by alamarBlue assay; format: cell-based
MCF-10A [3] = experiment: Cytotoxicity in human MCF10A cells at 5 uM at 24 hrs by alamarBlue assay; format: cell-based
MCF7 [4] = experiment: Antiproliferative activity in human MCF7 cells assessed as cell viability after 48 hrs by alamarBlue assay; format: functional, cell-based; settings: MCF7, 48 h
How it was run: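 Cells were seeded at 2.5×10^4 cells/mL and treated after 24 h with vehicle (0.1% v/v ethanol) or a dose range (0.1–20 μM) for 48 h at 37 °C in 5% CO2. Media-only blanks were subtracted, and viability is given as % of vehicle. Sextuplicate wells, three independent experiments.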

MCF7 [5] = experiment: Induction of reactive oxygen species generation in human MCF7 cells assessed as decrease in cell viability at 5 to 20 uM in presence of trolox after 48 hrs by alamarBlue assay; format: functional, cell-based
How it was run: (§1)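 MCF-7 cells were seeded at 2.5×10^4 cells/mL and left to adhere. They were pre-treated 1 h with N-acetyl cysteine (1 mM) or Trolox (100 μM), then exposed to test agents for 48 h. Viability was measured by alamarBlue fluorescence as % of ethanol vehicle control. Mean of three independent experiments.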

MCF7 [6] = experiment: Induction of reactive oxygen species generation in human MCF7 cells assessed as decrease in cell viability at 5 to 20 uM in presence of N-acetyl cysteine after 48 hrs by alamarBlue assay; format: functional, cell-based; how it was run: as §1
Homo sapiens [7] = species on record: Homo sapiens; experiment: Induction of tubulin depolymerization in human Jurkat cells at 1 uM after 4 hrs by Western blot method; format: cell-based
How it was run: (§2)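 MCF-7 (1×10^6/well) or Jurkat cells were treated for 4 h with 1–20 μM or 0.1% ethanol. Cells were lysed in microtubule-preserving buffer (0.1 M PIPES pH 6.9, 2 M glycerol, 5 mM MgCl2, 2 mM EGTA, 0.5% Triton X-100, 4 μM paclitaxel) and centrifuged at 20,000g for 45 min. Soluble (supernatant) and polymer (pellet) fractions, 30 μg protein each, were immunoblotted for α-tubulin with a GAPDH loading control. Three experiments.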

Homo sapiens [8] = species on record: Homo sapiens; experiment: Induction of tubulin depolymerization in human MCF7 cells at 1 uM after 4 hrs by Western blot method; format: cell-based; how it was run: as §2
MCF7 [9] = experiment: Induction of reactive oxygen species generation in human MCF7 cells assessed as decrease in cell viability at 10 uM in presence of N-acetyl cysteine after 48 hrs by alamarBlue assay; format: functional, cell-based; how it was run: as §1

IC50 (MCF7 [4]): 7.5 µM
SMILES: COc1cccc(/C=C/C(=O)N2CCC=CC2=O)c1
Activity (MCF-10A [1]): > 80% | Activity (MCF-10A [2]): Non-Toxic | Activity (MCF-10A [3]): > 90%

IC50 (MCF7 [4]): 3.4 µM
SMILES: COc1cc(OC)c(OC)cc1/C=C/C(=O)N1CCC=CC1=O
Activity (MCF-10A [1]): > 80% | Activity (MCF7 [5]): inactive | Activity (MCF-10A [2]): Non-Toxic | Activity (MCF7 [6]): inactive | Activity (MCF-10A [3]): > 90%

SMILES: CC(=O)O[C@H]1C(=O)[C@@]2(C)[C@H]([C@H](OC(=O)c3ccccc3)[C@]3(O)C[C@H](OC(=O)[C@H](O)[C@@H](NC(=O)c4ccccc4)c4ccccc4)C(C)=C1C3(C)C)[C@]1(OC(C)=O)CO[C@@H]1C[C@@H]2O
Activity (Homo sapiens [7]): inactive | Activity (Homo sapiens [8]): inactive

SMILES: COC(=O)Nc1nc2cc(C(=O)c3cccs3)ccc2[nH]1
Activity (Homo sapiens [7]): Active | Activity (Homo sapiens [8]): Active

SMILES: COc1cc(/C=C/C(=O)c2ccccc2)cc(OC)c1OC
Activity (MCF7 [9]): inactive
